ChEMBL document CHEMBL3351651 (Bioorg Med Chem, 2014)

Columns and labels:
Mus musculus [1] = experiment: Hypolipidiemic activity in tyloxapol-induced ICR mouse hyperlipidemic model assessed as reduction in serum cholesterol level at 25 mg/kg, ip after 24 hrs; assay type: functional; parameters: scale not given: the % may be the effect or the level left; conditions: route intraperitoneal
Mus musculus [2] = experiment: Hypolipidiemic activity in tyloxapol-induced ICR mouse hyperlipidemic model assessed as reduction in serum cholesterol level at 50 mg/kg, ip after 24 hrs; assay type: functional; parameters: scale not given: the % may be the effect or the level left; conditions: route intraperitoneal
Mus musculus [3] = experiment: Hypolipidiemic activity in tyloxapol-induced ICR mouse hyperlipidemic model assessed as reduction in serum cholesterol level at 100 mg/kg, ip after 24 hrs; assay type: functional; parameters: scale not given: the % may be the effect or the level left; conditions: route intraperitoneal
Mus musculus [4] = experiment: Hypolipidiemic activity in tyloxapol-induced ICR mouse hyperlipidemic model assessed as reduction in serum LDL-cholesterol level at 25 mg/kg, ip after 24 hrs; assay type: functional; parameters: scale not given: the % may be the effect or the level left; conditions: route intraperitoneal
Mus musculus [5] = experiment: Hypolipidiemic activity in tyloxapol-induced ICR mouse hyperlipidemic model assessed as reduction in serum LDL-cholesterol level at 50 mg/kg, ip after 24 hrs; assay type: functional; parameters: scale not given: the % may be the effect or the level left; conditions: route intraperitoneal
Mus musculus [6] = experiment: Hypolipidiemic activity in tyloxapol-induced ICR mouse hyperlipidemic model assessed as reduction in serum LDL-cholesterol level at 100 mg/kg, ip after 24 hrs; assay type: functional; parameters: scale not given: the % may be the effect or the level left; conditions: route intraperitoneal
Mus musculus [7] = experiment: Hypolipidiemic activity in tyloxapol-induced ICR mouse hyperlipidemic model assessed as increase in serum HDL-cholesterol level at 25 mg/kg, ip after 24 hrs; assay type: functional; conditions: route intraperitoneal
Mus musculus [8] = experiment: Hypolipidiemic activity in tyloxapol-induced ICR mouse hyperlipidemic model assessed as increase in serum HDL-cholesterol level at 50 mg/kg, ip after 24 hrs; assay type: functional; conditions: route intraperitoneal
Mus musculus [9] = experiment: Hypolipidiemic activity in tyloxapol-induced ICR mouse hyperlipidemic model assessed as increase in serum HDL-cholesterol level at 100 mg/kg, ip after 24 hrs; assay type: functional; conditions: route intraperitoneal
Mus musculus [10] = experiment: Hypolipidiemic activity in tyloxapol-induced ICR mouse hyperlipidemic model assessed as reduction in serum triglyceride level at 25 mg/kg, ip after 24 hrs; assay type: functional; parameters: scale not given: the % may be the effect or the level left; conditions: route intraperitoneal
Mus musculus [11] = experiment: Hypolipidiemic activity in tyloxapol-induced ICR mouse hyperlipidemic model assessed as reduction in serum triglyceride level at 50 mg/kg, ip after 24 hrs; assay type: functional; parameters: scale not given: the % may be the effect or the level left; conditions: route intraperitoneal
Mus musculus [12] = experiment: Hypolipidiemic activity in tyloxapol-induced ICR mouse hyperlipidemic model assessed as reduction in serum triglyceride level at 100 mg/kg, ip after 24 hrs; assay type: functional; parameters: scale not given: the % may be the effect or the level left; conditions: route intraperitoneal
[13] = Metabolic stability in presence of pepsin (unknown origin) assessed as retention time by HPLC analysis; assay type: ADME; conditions: human, isolated protein
[14] = Metabolic stability in presence of alpha-chymotrypsin (unknown origin) assessed as retention time by HPLC analysis; assay type: ADME; conditions: human
Mus musculus [15] = experiment: Hypolipidiemic activity in tyloxapol-induced ICR mouse hyperlipidemic model assessed as reduction in serum cholesterol level at 17 mg/kg, ip after 24 hrs; assay type: functional; parameters: scale not given: the % may be the effect or the level left; conditions: route intraperitoneal
Outline: (§1)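 Male ICR mice (25–30 g) were kept at 24 °C with a 12 h light/dark cycle on standard pellet diet with free water. Hyperlipidemia was induced with tyloxapol (400 per table) and test agents were given ip. After 24 h, retro-orbital blood was centrifuged and serum TC, HDL-C and TG were measured. LDL-C was calculated by the Friedewald equation. Assays were run in duplicate; values are means of 6 mice.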

Mus musculus [16] = experiment: Hypolipidiemic activity in tyloxapol-induced ICR mouse hyperlipidemic model assessed as reduction in serum LDL-cholesterol level at 17 mg/kg, ip after 24 hrs; assay type: functional; parameters: scale not given: the % may be the effect or the level left; conditions: route intraperitoneal; outline: as §1
Mus musculus [17] = experiment: Hypolipidiemic activity in tyloxapol-induced ICR mouse hyperlipidemic model assessed as increase in serum HDL-cholesterol level at 17 mg/kg, ip after 24 hrs; assay type: functional; conditions: route intraperitoneal; outline: as §1
Mus musculus [18] = experiment: Hypolipidemic activity in tyloxapol-induced ICR mouse hyperlipidemic model assessed as reduction in serum triglyceride level at 17 mg/kg, ip after 24 hrs; assay type: functional; parameters: scale not given: the % may be the effect or the level left; conditions: route intraperitoneal; outline: as §1

SMILES | Activity (Mus musculus [1]) [%] | Activity (Mus musculus [2]) [%] | Activity (Mus musculus [3]) [%] | Activity (Mus musculus [4]) [%] | Activity (Mus musculus [5]) [%] | Activity (Mus musculus [6]) [%] | Activity (Mus musculus [7]) [%] | Activity (Mus musculus [8]) [%] | Activity (Mus musculus [9]) [%] | Activity (Mus musculus [10]) [%] | Activity (Mus musculus [11]) [%] | Activity (Mus musculus [12]) [%] | Retention_time [13] [min] | Retention_time [14] [min] | Retention time [14] [min] | Activity (Mus musculus [15]) [%] | Activity (Mus musculus [16]) [%] | Activity (Mus musculus [17]) [%] | Activity (Mus musculus [18]) [%]
CCCc1cc(OC)c(OCC(=O)OC)cc1O | -79.77 | -80.21 | -74.02 | -89.32 | -87.97 | -81.23 | 91.53 | 57.63 | 50.85 | -84.13 | -81.93 | -71.38 |  |  |  |  |  |  | 
CCCC(=O)c1cc(OC)c(OCC(=O)OC)cc1O | -78.38 | -49.26 | -73.23 | -84.7 | -54.28 | -79.4 | 30.51 | 20.34 | 35.59 | -73.12 | -27.8 | -73.58 | 13.16 | 13.18 |  |  |  |  | 
CCCCc1cc(OC)c(OC)cc1O | -70.1 | -67.04 | -70.1 | -74.78 | -70.93 | -74.69 | 23.73 | 11.86 | 23.73 | -82.57 | -79.17 | -83.94 | 12.45 | 12.44 |  |  |  |  | 
CCC(=O)c1cc(OC)c(OC)cc1O | -81.69 | -81.95 | -81.43 | -86.72 | -87.68 | -88.35 | 6.78 | 16.95 | 40.68 | -80.09 | -81.01 | -80.92 |  |  |  |  |  |  | 
COC(=O)COc1cc(O)c(C(C)=O)cc1OC | -74.72 | -72.71 | -75.33 | -81.62 | -76.9 | -85.76 | 8.47 | 1.69 | 13.56 | -28.62 | -74.77 | -51.38 | 8.67 | 8.68 |  |  |  |  | 
CCc1cc(OC)c(OCC(=O)OC)cc1O | -79.08 | -69.22 | -78.2 | -86.14 | -75.26 | -82.58 | 40.68 | 28.81 | -3.39 | -72.94 | -59.63 | -75.87 | 7.78 | 7.78 |  |  |  |  | 
CCc1cc(OC)c(OC)cc1O | -67.13 | -73.41 | -75.85 | -72.47 | -78.34 | -83.93 | 33.9 | 25.42 | 71.19 | -76.79 | -86.97 | -81.65 | 6.95 |  | 6.94 |  |  |  | 
CCC(=O)c1cc(OC)c(OCC(=O)OC)cc1O | -68.18 | -66.87 | -74.46 | -72.18 | -76.03 | -81.33 | -3.39 | 66.1 | 45.76 | -59.82 | -31.93 | -75.41 |  |  |  |  |  |  | 
CCCCc1cc(OC)c(OCC(=O)OC)cc1O | -70.62 | -59.46 | -79.95 | -77.77 | -62.75 | -89.51 | 11.86 | -3.39 | 89.83 | -20.46 | -49.82 | -82.75 | 13.81 | 13.8 |  |  |  |  | 
CCCc1cc(OC)c(OC)cc1O | -71.84 | -66.7 | -69.22 | -78.15 | -71.61 | -73.63 | 49.15 | 25.42 | 15.25 | -82.75 | -73.85 | -77.98 |  |  |  |  |  |  | 
COc1cc(O)c(C(C)=O)cc1OC | -71.84 | -80.09 | -80.12 | -76.23 | -87.01 | -87.68 | -4.75 | 44.07 | 55.93 | -59.63 | -80.92 | -82.11 | 8.57 | 8.58 |  |  |  |  | 
CCCC(=O)c1cc(OC)c(OC)cc1O | -74.28 | -81.4 | -83.26 | -80.65 | -87.97 | -88.74 | 33.9 | 30.51 | 8.47 | -69.54 | -77.25 | -79.36 | 13.84 | 13.83 |  |  |  |  | 
CCC(C)(C)C(=O)O[C@H]1C[C@@H](C)C=C2C=C[C@H](C)[C@H](CC[C@@H]3C[C@@H](O)CC(=O)O3)[C@H]21 [SIMVASTATIN] |  |  |  |  |  |  |  |  |  |  |  |  |  |  |  | -63.46 | -84.31 | 292.2 | -57
